Test results reported in ChEMBL document CHEMBL4480414, “Design and total synthesis of (-)-codonopsinine, (-)-codonopsine and codonopsinine analogues by O-(2-oxopyrrolidin-5-yl)trichloroacetimidate as amidoalkylating agent with improved antimicrobial activity via solid lipid nanoparticle formulations” (Bioorg Med Chem, 2019).
Converted amounts (≈) assume the structure as drawn. The source made the active and inactive calls. The rule behind the calls is not given here.

Legend:
Candida albicans [1] = assay: Antimicrobial activity against Candida albicans ATCC 10231 at 380 ug by Kirby-Bauer disk diffusion test; type: functional, organism-based
How it was run: (§1)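 Modified Kirby-Bauer disc diffusion on Muller-Hinton agar. Inhibition-zone diameter, disc diameter included, measured with a ruler from under the plate and recorded in mm.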

[2] = Dissolution of the compound in phosphate buffer at pH 6.8 measured over 12 hrs using solid lipid nanoparticle formulation by dialysis bag diffusion method; type: physicochemical; details: artificial membrane, pH 6.8, 12 h
How it was run: (§2)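 SLNs made by hot emulsification-ultrasonication with Compritol as lipid and 3% Pluronic F68 aqueous phase. Homogenized at 10,000 rpm and 75 °C for 15 min, then probe-sonicated 10 min.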

[3] = Dissolution of the compound in phosphate buffer at pH 6.8 measured within 2 hrs by dialysis bag diffusion method; type: physicochemical; details: artificial membrane, pH 6.8, 2 h
How it was run: (§3)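 Formula or compound suspension (3 ml) in 12 kDa MWCO dialysis bags, in 500 ml enzyme-free phosphate buffer pH 6.8, 37 °C, 50 rpm. 5 ml samples taken with replacement over 12 h. Cumulative % release determined by UV absorbance against a calibration curve.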

[4] = Permeability of the compound in simulated dialysis membrane at pH 6.8 measured within 6 hrs by Franz diffusion cell-based spectrophotometric method; type: ADME, cell membranes; details: artificial membrane, pH 6.8, 6 h
How it was run: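 Franz cell with dialysis membrane. 1 ml of SLN formula or compound suspension in the donor chamber; receptor holds phosphate buffer pH 6.8 at 37 °C, magnetically stirred. Receptor sampled with replacement over 6 h; concentration by UV absorbance against a calibration curve.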

[5] = Permeability of the compound in simulated dialysis membrane at pH 6.8 measured within 6 hrs using solid lipid nanoparticle formulation by Franz diffusion cell-based spectrophotometric method; type: ADME, cell membranes; details: artificial membrane, pH 6.8, 6 h; how it was run: as §2
Staphylococcus aureus [6] = assay: Antimicrobial activity against Staphylococcus aureus ATCC 29213 assessed as diameter of inhibition zone at 380 ug by Kirby-Bauer disk diffusion test; type: functional; how it was run: as §1
Staphylococcus aureus [7] = assay: Antimicrobial activity against Staphylococcus aureus ATCC 29213 measured after 18 hrs by broth microdilution method; type: functional; details: ATCC 29213, 18 h
How it was run: (§4)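 Broth microdilution in 96-well plates. Compound stock 10 mg/ml in DMSO, two-fold serial dilutions from final 1024 to 0.5 µg/ml in water plus double-strength nutrient broth. Inoculum from direct colony suspension in saline adjusted to 0.5 McFarland, final 5 × 10⁵ CFU per well, used within 15 min. Positive and negative control rows.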

Escherichia coli [8] = assay: Antimicrobial activity against Escherichia coli ATCC 25922 measured after 18 hrs by broth microdilution method; type: functional; details: ATCC 25922, 18 h; how it was run: as §4
Klebsiella pneumoniae [9] = assay: Antimicrobial activity against Klebsiella pneumoniae ATCC 700603 measured after 18 hrs by broth microdilution method; type: functional; details: Klebsiella pneumoniae, 700603, 18 h; how it was run: as §4
Proteus mirabilis [10] = assay: Antimicrobial activity against Proteus mirabilis ATCC 14153 measured after 18 hrs by broth microdilution method; type: functional; details: ATCC 14153, 18 h; how it was run: as §4
Pseudomonas aeruginosa [11] = assay: Antimicrobial activity against Pseudomonas aeruginosa ATCC 27853 measured after 18 hrs by broth microdilution method; type: functional; details: ATCC 27853, 18 h; how it was run: as §4
Acinetobacter baumannii [12] = assay: Antimicrobial activity against clinical isolate of Acinetobacter baumannii measured after 18 hrs by broth microdilution method; type: functional; how it was run: as §4
Candida albicans [13] = assay: Antimicrobial activity against Candida albicans ATCC 10231 measured after 18 hrs by broth microdilution method; type: functional; details: ATCC 10231, 18 h; how it was run: as §4
Staphylococcus aureus [14] = assay: Antimicrobial activity against Staphylococcus aureus ATCC 29213 measured after 18 hrs using solid lipid nanoparticle formulation by broth microdilution method; type: functional; details: ATCC 29213, 18 h; how it was run: as §4
Escherichia coli [15] = assay: Antimicrobial activity against Escherichia coli ATCC 25922 measured after 18 hrs using solid lipid nanoparticle formulation by broth microdilution method; type: functional; details: ATCC 25922, 18 h; how it was run: as §4
Klebsiella pneumoniae [16] = assay: Antimicrobial activity against Klebsiella pneumoniae ATCC 700603 measured after 18 hrs using solid lipid nanoparticle formulation by broth microdilution method; type: functional; details: Klebsiella pneumoniae, 700603, 18 h; how it was run: as §4
Proteus mirabilis [17] = assay: Antimicrobial activity against Proteus mirabilis ATCC 14153 measured after 18 hrs using solid lipid nanoparticle formulation by broth microdilution method; type: functional; details: ATCC 14153, 18 h; how it was run: as §4
Pseudomonas aeruginosa [18] = assay: Antimicrobial activity against Pseudomonas aeruginosa ATCC 27853 measured after 18 hrs using solid lipid nanoparticle formulation by broth microdilution method; type: functional; details: ATCC 27853, 18 h; how it was run: as §4
Acinetobacter baumannii [19] = assay: Antimicrobial activity against clinical isolate of Acinetobacter baumannii measured after 18 hrs using solid lipid nanoparticle formulation by broth microdilution method; type: functional; how it was run: as §4
Candida albicans [20] = assay: Antimicrobial activity against Candida albicans ATCC 10231 measured after 18 hrs using solid lipid nanoparticle formulation by broth microdilution method; type: functional; details: ATCC 10231, 18 h; how it was run: as §4
Escherichia coli [21] = assay: Antimicrobial activity against Escherichia coli ATCC 25922 assessed as diameter of inhibition zone at 380 ug by Kirby-Bauer disk diffusion test; type: functional; details: read-out: DIZ; how it was run: as §1
Klebsiella pneumoniae [22] = assay: Antimicrobial activity against Klebsiella pneumoniae ATCC 700603 assessed as diameter of inhibition zone at 380 ug by Kirby-Bauer disk diffusion test; type: functional; details: read-out: DIZ; how it was run: as §1
Proteus mirabilis [23] = assay: Antimicrobial activity against Proteus mirabilis ATCC 14153 assessed as diameter of inhibition zone at 380 ug by Kirby-Bauer disk diffusion test; type: functional; details: read-out: DIZ; how it was run: as §1
Pseudomonas aeruginosa [24] = assay: Antimicrobial activity against Pseudomonas aeruginosa ATCC 27853 assessed as diameter of inhibition zone at 380 ug by Kirby-Bauer disk diffusion test; type: functional; details: read-out: DIZ; how it was run: as §1
Acinetobacter baumannii [25] = assay: Antimicrobial activity against clinical isolate of Acinetobacter baumannii assessed as diameter of inhibition zone at 380 ug by Kirby-Bauer disk diffusion test; type: functional; details: read-out: DIZ; how it was run: as §1
[26] = Dissolution of the compound in phosphate buffer at pH 6.8 measured after 2 hrs by dialysis bag diffusion method; type: physicochemical; details: artificial membrane, pH 6.8, 2 h; how it was run: as §3

Compound | Activity (Candida albicans [1]) | Activity [2] [%] | Activity [3] [%] | permeability [4] [%] | permeability [5] [%] | MIC (Staphylococcus aureus [7]) [mg/L] | MIC (Escherichia coli [8]) [mg/L] | MIC (Klebsiella pneumoniae [9]) [mg/L] | MIC (Proteus mirabilis [10]) [mg/L] | MIC (Pseudomonas aeruginosa [11]) [mg/L] | MIC (Acinetobacter baumannii [12]) [mg/L] | MIC (Candida albicans [13]) [mg/L] | MIC (Staphylococcus aureus [14]) [mg/L] | MIC (Escherichia coli [15]) [mg/L] | MIC (Klebsiella pneumoniae [16]) [mg/L] | MIC (Proteus mirabilis [17]) [mg/L] | MIC (Pseudomonas aeruginosa [18]) [mg/L] | MIC (Acinetobacter baumannii [19]) [mg/L] | MIC (Candida albicans [20]) [mg/L] | further results
COc1ccc([C@@H]2[C@@H](O)[C@H](O)[C@@H](C)N2C)cc1 | inactive | 93.3 | 95.2 | 60.7 | 100 | ≤ 0.5 | 128 (≈ 539 µM) | > 1020 | 128 (≈ 539 µM) | 1020 (≈ 4320 µM) | > 1020 | > 1020 | ≤ 0.5 | 64 (≈ 270 µM) | 1020 (≈ 4320 µM) | 64 (≈ 270 µM) | > 1020 | 256 (≈ 1080 µM) | > 1020 | zone of inhibition at 380 µg/disc (Staphylococcus aureus [6]; read-out: DIZ): 32 mm
Cc1ccc([C@@H]2[C@@H](O)[C@H](O)[C@@H](C)N2C)cc1 | inactive | 90.1 | 100 | 56.3 | 100 | > 1020 | 128 (≈ 578 µM) | 1020 (≈ 4630 µM) | 1020 (≈ 4630 µM) | 1020 (≈ 4630 µM) | 256 (≈ 1160 µM) | > 1020 | 1020 (≈ 4630 µM) | 512 (≈ 2310 µM) | 512 (≈ 2310 µM) | 512 (≈ 2310 µM) | 1020 (≈ 4630 µM) | 64 (≈ 289 µM) | > 1020 | –
C[C@@H]1[C@@H](O)[C@H](O)[C@@H](c2ccccc2)N1C | inactive | 91.2 | 100 | 49.8 | 100 | 1020 (≈ 4940 µM) | 16 (≈ 77.2 µM) | 1020 (≈ 4940 µM) | 4 (≈ 19.3 µM) | 1020 (≈ 4940 µM) | 128 (≈ 618 µM) | > 1020 | 1020 (≈ 4940 µM) | 16 (≈ 77.2 µM) | > 1020 | 2 (≈ 9.65 µM) | 512 (≈ 2470 µM) | 16 (≈ 77.2 µM) | > 1020 | zone of inhibition at 380 µg/disc (Escherichia coli [21]): 40 mm; zone of inhibition at 380 µg/disc (Klebsiella pneumoniae [22]): 22 mm; zone of inhibition at 380 µg/disc (Proteus mirabilis [23]): 34 mm; zone of inhibition at 380 µg/disc (Pseudomonas aeruginosa [24]): 18 mm; zone of inhibition at 380 µg/disc (Acinetobacter baumannii [25]): 32 mm
COc1cc([C@@H]2[C@@H](O)[C@H](O)[C@@H](C)N2C)c(F)c(C)c1OC | inactive | 92.2 | – | 72.9 | 100 | 4 (≈ 13.4 µM) | 64 (≈ 214 µM) | 512 (≈ 1710 µM) | 1020 (≈ 3420 µM) | 1020 (≈ 3420 µM) | 512 (≈ 1710 µM) | > 1020 | 4 (≈ 13.4 µM) | 16 (≈ 53.5 µM) | > 1020 | 128 (≈ 428 µM) | > 1020 | 256 (≈ 855 µM) | > 1020 | Activity [26]: 78.2%; growth inhibition (GI) (Staphylococcus aureus [6]): Active
